Assay outcomes from PubChem.
Rows were chosen to be rich in hits. Some 2.6% of all compounds tested hit in one or more screens of this group.
T cruzi repl – inhibitors of intracellular T. cruzi growth, primary screen, luminescence, NIH3T3 host cells; AID 1885, 2009; T. cruzi beta-gal in NIH3T3, 90 h; actives 1.4% (n = 300,000); inhibition, % (no concentration beside the values);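 active = mean inhibition across valid replicates above about 55%, limit read from the data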;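 also: signal also drops with host cell toxicity which is not excluded here; 0% = plate median of DMSO wells and 100% = zero luminescence signal; higher percent means less beta-gal luminescence so fewer parasites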
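Test system: β-gal T. cruzi (Tulahuen C4) inside NIH/3T3 cells / Quantity: 5,000 cells/well / Measured by: luminescence from GalScreen with 0.05% NP40, read after 60 min / Medium: DMEM plus 2% FBS / Measure: parasite load inhibition, % / Reagent: Tulahuen C4 trypomastigotes, 5000/well / Schedule: co-culture of at least 90 h after 3 h attachment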
CHT allo act – CHT positive allosteric modulators, primary screen, cell-based, membrane potential dye, choline EC20; actives 0.49% (n = 310,000); B-score at 10 µM; AID 488977, 2010; High affinity choline transporter 1 (Homo sapiens), Q9GZV3; CHT-expressing cells; stronger effect = higher value; LV-AA mutant CHT in HEK293 cells;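 active = initial fluorescence not abnormally high and integrated response B-score, plate-corrected, over 3 SD above library mean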
Target sequence (Q9GZV3 whole entry, looked up): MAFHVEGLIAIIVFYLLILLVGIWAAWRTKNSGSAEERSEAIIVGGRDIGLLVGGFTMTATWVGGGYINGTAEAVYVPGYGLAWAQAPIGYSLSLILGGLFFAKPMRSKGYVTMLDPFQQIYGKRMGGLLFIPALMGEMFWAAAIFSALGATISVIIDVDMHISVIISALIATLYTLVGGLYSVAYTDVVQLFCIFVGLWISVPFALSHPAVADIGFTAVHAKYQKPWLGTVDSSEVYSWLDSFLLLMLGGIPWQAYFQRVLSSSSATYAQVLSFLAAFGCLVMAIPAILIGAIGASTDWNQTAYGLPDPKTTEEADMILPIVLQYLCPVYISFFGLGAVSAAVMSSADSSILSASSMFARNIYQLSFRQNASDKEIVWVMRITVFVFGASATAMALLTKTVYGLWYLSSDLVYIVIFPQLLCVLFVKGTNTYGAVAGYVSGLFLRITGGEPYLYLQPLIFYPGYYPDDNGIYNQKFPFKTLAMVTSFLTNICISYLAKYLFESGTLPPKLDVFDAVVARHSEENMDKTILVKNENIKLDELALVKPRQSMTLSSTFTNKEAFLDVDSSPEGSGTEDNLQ
PolyA inhibitor – polyadenylation inhibitors in yeast reporter cells, primary screen, luminescence, S. cerevisiae. S. cerevisiae SKY197-pL101 polyadenylation reporter, beta-gal luminescence; efflux-impaired pdr1/pdr3 knockout yeast; score 100 = 6 SD above DMSO. activity score, % at 12 µM. actives 0.02% (n = 300,000). AID 1875, 2009;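 active = lowest replicate activity score at least 50, where 100 means six control SD above control mean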;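 also: yeast exposed to compound for 9 h at 30 °C; higher score means more reporter readthrough which indicates perturbed polyadenylation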
CHT inh – inhibitors of human choline transporter CHT | AID 488975, 2010 | B-score at 10 µM | CHT-expressing cells, membrane potential dye, choline response; stronger effect = lower value | actives 0.86% (n = 310,000);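 active = B-score over 3 SD under the library average, and starting fluorescence ratio not unusually high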;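 also: choline stimulus applied at its EC90 after an EC20 pre-addition; B-score computed on integrated fluorescence ratio after choline addition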
* = called active by the depositor.

CCN1CCN(C(=O)c2ccc(CS(=O)(=O)Cc3ccccc3C)o2)CC1 was read as T cruzi repl -4, CHT allo act inactive, PolyA inhibitor -4 and CHT inh inactive.
For CCN(CC)S(=O)(=O)c1ccc(NC(=O)Nc2cccc(C(F)(F)F)c2)cc1 the results were T cruzi repl 76*, CHT allo act inactive, PolyA inhibitor 8 and CHT inh inactive.
C=C(C)Cn1c(=O)c2c(nc3n2CCCN3CCc2ccccc2)n(C)c1=O was read as T cruzi repl -5, CHT allo act inactive, PolyA inhibitor -18 and CHT inh inactive.
Cn1ccc(C(=O)OCC(=O)Nc2ccccc2Cl)n1 was read as T cruzi repl 0 and PolyA inhibitor 2.
`CC(CC(=O)N1CCN(c2ccc(C(F)(F)F)cn2)CC1)n1ccnc1` (stereo not given) gave T cruzi repl 67*, CHT allo act inactive, PolyA inhibitor 12 and CHT inh inactive.
Screening CCc1ccc(NC(=O)CSc2nnnn2C)cc1 returned T cruzi repl -8, CHT allo act inactive, PolyA inhibitor 13 and CHT inh inactive.
`Cc1ccc(Cl)cc1NC(=S)N1CCCCCC1` gave CHT allo act inactive and CHT inh inactive.
`COc1ccc(C(=O)N/N=C/c2sc3ccccc3c2O)cc1` gave T cruzi repl 12, CHT allo act inactive, PolyA inhibitor -16 and CHT inh inactive.
For Cn1c(C(=O)OCC(=O)NCc2ccc(F)cc2)cc2occc21 the results were T cruzi repl -2, CHT allo act inactive, PolyA inhibitor 2 and CHT inh inactive.
CCOc1c(C)cnc2c1c(=O)n(Cc1ccc(Cl)cc1)c(=O)n2C was read as T cruzi repl 7, CHT allo act inactive, PolyA inhibitor -4 and CHT inh inactive.
O=C(CC12CC3CC(CC(C3)C1)C2)N/N=C/c1ccc([N+](=O)[O-])o1 was read as T cruzi repl 55*, CHT allo act inactive, PolyA inhibitor 1 and CHT inh inactive.
Screening CCN(CC)c1nc(-c2ccccn2)nc(-c2ccccc2)c1C#N returned T cruzi repl 58*, CHT allo act inactive, PolyA inhibitor -37 and CHT inh inactive.
For COc1ccc(N/C=C(\C=C\C#N)S(=O)(=O)c2ccccc2)cc1 the results were T cruzi repl 14, CHT allo act inactive, PolyA inhibitor -12 and CHT inh inactive.
O=C(O)c1cccc(S(=O)(=O)N(Cc2ccccc2)c2ccc(Cl)cc2)c1 was read as T cruzi repl -18, CHT allo act inactive, PolyA inhibitor -10 and CHT inh inactive.
CNC(=S)N(CCc1c(C)[nH]c2ccc(Cl)cc12)Cc1cccs1 was read as T cruzi repl 60*, CHT allo act inactive, PolyA inhibitor 0 and CHT inh inactive.
For Cc1ccc(N=c2c([N+](=O)[O-])nn(-c3ccc(Cl)cc3)n2O)cc1C the results were T cruzi repl 59*, CHT allo act inactive, PolyA inhibitor -23 and CHT inh inactive.
For N/C(Cc1ccc(Cl)cc1)=N\OC(=O)c1ccc2ccccc2c1 the results were T cruzi repl 15, CHT allo act inactive, PolyA inhibitor -35 and CHT inh inactive.
`O=[N+]([O-])c1ccc(S(=O)(=O)N2CCN(c3ccc(N4CCOCC4)nn3)CC2)cc1` gave T cruzi repl 60*, CHT allo act inactive, PolyA inhibitor -27 and CHT inh inactive.
For COc1ccc2sc(N(CCCN(C)C)C(=O)c3ccc(S(=O)(=O)N4CCc5ccccc5C4)cc3)nc2c1 the results were T cruzi repl 57*, CHT allo act inactive, PolyA inhibitor 8 and CHT inh inactive.
CC(C)(C)c1ccc(C(=O)NC2CCN(Cc3ccccc3)CC2)cc1 was read as T cruzi repl 53, CHT allo act inactive, PolyA inhibitor -63 and CHT inh inactive.
`Cc1cnc(NC(=O)Cc2ccc(Br)cc2)s1` gave T cruzi repl -26, CHT allo act inactive, PolyA inhibitor -35 and CHT inh inactive.
For Cc1cc(C(=O)CN2CCC(C)CC2)c(C)n1-c1ccccc1F the results were T cruzi repl 57*, CHT allo act inactive, PolyA inhibitor -12 and CHT inh inactive.
Screening Cc1cc(C)n(-c2nc3ccccc3c(=O)n2OCC#N)n1 returned T cruzi repl 59*, CHT allo act inactive, PolyA inhibitor -16 and CHT inh inactive.
Screening COC(=O)COc1ccc(S(=O)(=O)N2CCN(c3ccccc3)CC2)cc1 returned T cruzi repl -7, CHT allo act inactive, PolyA inhibitor 3 and CHT inh inactive.
Screening Cc1ccc(NC(=O)CSc2nc(=O)n(Cc3ccncc3)c3c2CCC3)c(C)c1 returned T cruzi repl -5, CHT allo act inactive, PolyA inhibitor 22 and CHT inh inactive.
`COc1ccccc1N1CCN(Cc2cc3c(cc2O)OCO3)CC1` gave T cruzi repl -19, CHT allo act inactive, PolyA inhibitor -12 and CHT inh inactive.
For COc1ccc(/C=C/C(=O)N2CCN(c3ccccn3)CC2)c(OC)c1OC the results were T cruzi repl 1, CHT allo act inactive, PolyA inhibitor 5 and CHT inh inactive.
`CCC(=O)N1CCc2cc(S(=O)(=O)NC(C(=O)N3CCN(c4ccc(F)cc4)CC3)C(C)C)ccc21` (stereo not given) gave T cruzi repl 13, CHT allo act inactive, PolyA inhibitor 1 and CHT inh inactive.
Screening CC(C)c1cc(C(C)C)c(S(=O)(=O)N2c3ccccc3[C@]3(Br)C[C@H]4C(=O)N[C@@H](Cc5ccccc5)C(=O)N4[C@H]23)c(C(C)C)c1 returned T cruzi repl 55* and PolyA inhibitor -6.
Screening CC(C)OC(=O)c1c(NC(=O)Cn2cnc([N+](=O)[O-])n2)sc2c1CCCC2 returned T cruzi repl 105*, CHT allo act inactive, PolyA inhibitor -1 and CHT inh inactive.
`Cc1ccc(OCCCCNC2CCCC(C)C2C)c(C)c1` (stereo not given) gave T cruzi repl 57*, CHT allo act inactive, PolyA inhibitor -34 and CHT inh inactive.
For CC1CCN(S(=O)(=O)c2ccc3c(c2)C(=NO)c2cc(S(=O)(=O)N4CCC(C)CC4)ccc2-3)CC1 the results were CHT allo act inactive and CHT inh inactive.
Screening CC(C(=O)N(C)Cc1ccccc1)N1CCN(C/C=C/c2ccccc2)CC1 (stereo not given) returned T cruzi repl 60*, CHT allo act inactive, PolyA inhibitor 1 and CHT inh inactive.
For O=C(c1ccc(Cl)cc1)N1CCN(c2ccnc3cc(Cl)ccc23)CC1 the results were T cruzi repl 69* and PolyA inhibitor 5.
